Measured values published in ChEMBL document CHEMBL5154713, “Illuminating a Dark Kinase: Structure-Guided Design, Synthesis, and Evaluation of a Potent Nek1 Inhibitor and Its Effects on the Embryonic Zebrafish Pronephros” (J Med Chem, 2022).

Experiments:
[1] = molecular target: Interleukin-1 receptor-associated kinase 4 (Homo sapiens) (UniProt Q9NWZ3); test: Inhibition of human full length IRAK4 assessed as residual activity at 1 uM using myelin basic protein as substrate incubated for 40 mins in presence of [gamma 33P]-ATP by radiometric scintillation counting assay relative to control
In short: (§1)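 Commercial radiometric panel of 50 kinases. Each recombinant human kinase was tested at a single compound concentration of 1 μM. ATP was set within 15 μM of the apparent Km for ATP for each kinase. Residual activity is relative to control and is the mean of two independent experiments.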

[2] = molecular target: Serine/threonine-protein kinase mTOR (Homo sapiens) (UniProt P42345); test: Inhibition of human full length recombinant MTOR assessed as residual activity at 1 uM incubated for 40 mins in presence of [gamma 33P]-ATP by radiometric scintillation counting assay relative to control; in short: as §1
[3] = Toxicity in fluorescence-labelled Zebrafish pronephron assessed as increase in impaired renal clearance at 10 to 20 uM; set-up: species or system Danio rerio; details: in vivo, dose 10-20 µM
In short: (§2)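 Wild-type embryos exposed from 6 hpf to E3/0.2% DMSO controls or 10 and 20 μM compound, in E3 with 75 μM PTU. At 48 h, 100 nM PT-Yellow for 20 min, washed, then returned to compound up to 96 h total. Anesthetized embryos imaged in agarose molds by widefield microscopy, 33 Z-slices. Tubule fluorescence and area quantified from summed deconvolved projections. n = 3–5.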

[4] = Toxicity in wild-type Zebrafish embryos assessed as effect on normal eye development at 0.05 to 30 uM measured upto 120 hrs; set-up: species or system Danio rerio; details: in vivo, dose 0.05-30 µM
In short: (§3)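 Wild-type embryos, 15 per group with intact chorions, dosed at 6 hpf with 0.05–30 μM final concentrations in E3, diluted from a DMSO stock. Survival checked every 24 h by heartbeat over 120 h, and phenotypes assessed visually. At least triplicate, 5 replicates at 30 μM.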

[5] = molecular target: Phosphatidylinositol 4,5-bisphosphate 3-kinase catalytic subunit beta isoform (Homo sapiens) (UniProt P42338); test: Inhibition of human full length recombinant PI3Kbeta assessed as residual activity using phosphatidylinositol 4,5-bisphosphate as substrate at 1 uM incubated for 40 mins in presence of ATP by HTRF assay relative to control
[6] = Toxicity in wild-type Zebrafish embryos assessed as lethality at 30 uM measured after 72 hrs; set-up: species or system Danio rerio; details: in vivo
In short: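 Wild-type zebrafish embryos with intact chorions were selected at 4 hpf, 15 per group, in E3 medium. At 6 hpf a 10× dilution of a DMSO stock was added to give final concentrations of 0.05–30 μM. Survival was scored every 24 h by heartbeat over 120 h. The 30 μM group was run in 5 replicates and the others at least in triplicate.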

[7] = Toxicity in fluorescence-labelled Zebrafish pronephron assessed as increase in growth of fluid-filled cysts at 10 to 20 uM; set-up: species or system Danio rerio; details: in vivo, dose 10-20 µM; in short: as §2
Homo sapiens = organism: Homo sapiens; test: Inhibition of human full length recombinant CDK2/cyclinE assessed as residual activity at 1 uM using histone H1 as substrate incubated for 40 mins in presence of [gamma 33P]-ATP by radiometric scintillation counting assay relative to control; in short: as §1
[8] = molecular target: Eukaryotic elongation factor 2 kinase (Homo sapiens) (UniProt O00418); test: Inhibition of human eEF-2K (2 to end residues) assessed as residual activity at 1 uM using RKKFGESEKTKTKEFL as substrate incubated for 40 mins in presence of [gamma 33P]-ATP by radiometric scintillation counting assay relative to control; in short: as §1
[9] = molecular target: CDK6/cyclin D3 (Homo sapiens) (UniProt P30281+Q00534); test: Inhibition of human full length recombinant CDK6/CyclinD3 assessed as residual activity at 1 uM using histone H1 as substrate incubated for 40 mins in presence of [gamma 33P]-ATP by radiometric scintillation counting assay relative to control; type: protein-complex assay; in short: as §1
[10] = molecular target: Calcium/calmodulin-dependent protein kinase type 1G (Homo sapiens) (UniProt Q96NX5); test: Inhibition of recombinant full length human CaMK1gamma assessed as residual activity at 1 uM using KKLRRTLSFAEPG as substrate incubated for 40 mins in presence of [gamma-33ATP] by radiometric scintillation counting analysis relative to control; in short: as §1
[11] = molecular target: Serine/threonine-protein kinase Chk1 (Homo sapiens) (UniProt O14757); test: Inhibition of human full length recombinant CHK1 assessed as residual activity at 1 uM using KKKVSRSGLYRSPSMPENLNRPR as substrate incubated for 40 mins in presence of [gamma 33P]-ATP by radiometric scintillation counting assay relative to control; in short: as §1
[12] = molecular target: Serine/threonine-protein kinase PLK3 (Homo sapiens) (UniProt Q9H4B4); test: Inhibition of recombinant human Plk3 (19 to 301 residues) assessed as residual activity at 1 uM using casein as substrate measured after 40 mins in presence of [gamma33P]ATP by radiometric scintillation counting method relative to control; in short: as §1
[13] = molecular target: Phosphatidylinositol 4,5-bisphosphate 3-kinase catalytic subunit delta isoform (Homo sapiens) (UniProt O00329); test: Inhibition of human full length recombinant PI3Kdelta assessed as residual activity at 1 uM using phosphatidylinositol 4,5-bisphosphate as substrate incubated for 40 mins in presence ofATP by HTRF assay relative to control
[14] = molecular target: Serine/threonine-protein kinase Nek7 (Homo sapiens) (UniProt Q8TDX7); test: Inhibition of recombinant human NEK7 (2 to end residues) assessed as residual activity at 1 uM using FLAKSFGSPNRAYKK as substrate measured after 40 mins in presence of [gamma33P]ATP by radiometric scintillation counting method relative to control; in short: as §1
[15] = molecular target: Tyrosine-protein kinase Lyn (Homo sapiens) (UniProt P07948); test: Inhibition of recombinant human Lyn assessed as residual activity at 1 uM using poly(Glu, Tyr) 4:1 as substrate after 40 mins in presence of [gamma-33ATP] by scintillation counting based radiometry assay relative to control; in short: as §1
[16] = molecular target: Tyrosine-protein kinase receptor TYRO3 (Homo sapiens) (UniProt Q06418); test: Inhibition of human RSE (451 to end residues) assessed as residual activity at 1 uM using KVEKIGEGTYGVVYK as substrate measured after 40 mins in presence of [gamma33P]ATP by radiometric scintillation counting method relative to control; in short: as §1
[17] = molecular target: Serine/threonine-protein kinase Nek3 (Homo sapiens) (UniProt P51956); test: Inhibition of recombinant full-length human NEK3 assessed as residual activity at 1 uM using myelin basic protein as substrate measured after 40 mins in presence of [gamma33P]ATP by radiometric scintillation counting method relative to control; in short: as §1
[18] = Toxicity in wild-type Zebrafish embryos assessed as effect on ordinary heartbeat at 0.05 to 30 uM measured upto 120 hrs; set-up: species or system Danio rerio; details: in vivo, dose 0.05-30 µM; in short: as §3
[19] = molecular target: Tyrosine-protein kinase SYK (Homo sapiens) (UniProt P43405); test: Inhibition of recombinant full-length human Syk at 1 uM assessed as residual activity at 1 uM using poly(Glu, Tyr) 4:1 as substrate measured after 40 mins in presence of [gamma33P]ATP by radiometric scintillation counting method relative to control; in short: as §1

Sequence of Serine/threonine-protein kinase Nek7 (Homo sapiens) (Q8TDX7 whole entry, looked up): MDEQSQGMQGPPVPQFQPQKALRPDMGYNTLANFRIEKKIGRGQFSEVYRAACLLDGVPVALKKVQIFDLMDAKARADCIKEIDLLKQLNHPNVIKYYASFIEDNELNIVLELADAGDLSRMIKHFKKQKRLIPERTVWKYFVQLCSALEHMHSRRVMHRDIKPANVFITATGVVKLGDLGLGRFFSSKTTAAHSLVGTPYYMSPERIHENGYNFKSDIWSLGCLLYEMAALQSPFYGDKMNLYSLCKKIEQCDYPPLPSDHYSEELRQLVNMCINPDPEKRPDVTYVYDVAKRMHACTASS
Sequence of Serine/threonine-protein kinase Nek3 (Homo sapiens) (P51956 whole entry): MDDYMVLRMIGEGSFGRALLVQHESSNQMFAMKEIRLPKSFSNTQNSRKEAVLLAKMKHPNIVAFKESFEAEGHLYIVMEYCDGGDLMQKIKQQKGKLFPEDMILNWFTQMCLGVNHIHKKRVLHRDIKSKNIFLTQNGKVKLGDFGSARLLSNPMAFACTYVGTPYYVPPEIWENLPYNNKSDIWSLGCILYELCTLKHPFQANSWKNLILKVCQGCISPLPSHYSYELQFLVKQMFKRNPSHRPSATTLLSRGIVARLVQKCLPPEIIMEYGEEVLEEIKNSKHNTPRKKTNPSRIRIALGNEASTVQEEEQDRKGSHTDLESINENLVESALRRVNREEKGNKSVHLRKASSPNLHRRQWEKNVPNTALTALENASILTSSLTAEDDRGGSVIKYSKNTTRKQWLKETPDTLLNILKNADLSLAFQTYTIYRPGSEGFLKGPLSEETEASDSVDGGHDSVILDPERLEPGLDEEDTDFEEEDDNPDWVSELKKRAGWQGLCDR
Sequence of Phosphatidylinositol 4,5-bisphosphate 3-kinase catalytic subunit beta isoform (Homo sapiens) (P42338 whole entry, looked up, canonical isoform): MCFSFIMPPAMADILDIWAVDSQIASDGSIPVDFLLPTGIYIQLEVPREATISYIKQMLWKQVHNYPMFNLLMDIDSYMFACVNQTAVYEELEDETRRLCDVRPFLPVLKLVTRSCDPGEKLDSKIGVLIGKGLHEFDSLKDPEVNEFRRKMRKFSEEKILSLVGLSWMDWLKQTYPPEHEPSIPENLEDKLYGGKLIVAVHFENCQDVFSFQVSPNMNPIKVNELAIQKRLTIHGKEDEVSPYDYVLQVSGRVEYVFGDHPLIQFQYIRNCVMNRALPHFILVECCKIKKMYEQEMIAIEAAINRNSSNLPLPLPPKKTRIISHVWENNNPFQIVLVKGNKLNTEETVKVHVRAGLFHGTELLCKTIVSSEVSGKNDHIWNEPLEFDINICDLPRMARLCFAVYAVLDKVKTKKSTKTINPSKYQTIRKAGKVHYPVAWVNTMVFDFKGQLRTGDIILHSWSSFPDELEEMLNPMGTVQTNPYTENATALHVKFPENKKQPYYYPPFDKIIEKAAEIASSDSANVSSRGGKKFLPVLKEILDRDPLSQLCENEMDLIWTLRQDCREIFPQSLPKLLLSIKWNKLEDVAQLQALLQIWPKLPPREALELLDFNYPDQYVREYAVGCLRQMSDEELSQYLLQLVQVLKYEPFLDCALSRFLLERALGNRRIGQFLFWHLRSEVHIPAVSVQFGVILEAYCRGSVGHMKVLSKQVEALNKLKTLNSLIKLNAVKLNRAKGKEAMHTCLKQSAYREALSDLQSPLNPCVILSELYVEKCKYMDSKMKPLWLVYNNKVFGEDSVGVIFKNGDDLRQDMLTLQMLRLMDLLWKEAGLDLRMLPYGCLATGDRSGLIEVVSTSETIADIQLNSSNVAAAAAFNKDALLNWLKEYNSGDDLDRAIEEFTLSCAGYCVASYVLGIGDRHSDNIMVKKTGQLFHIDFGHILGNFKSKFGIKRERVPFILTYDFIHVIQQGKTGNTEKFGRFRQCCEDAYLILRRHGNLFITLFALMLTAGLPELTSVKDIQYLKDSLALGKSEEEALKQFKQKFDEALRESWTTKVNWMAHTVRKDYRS
Sequence of Tyrosine-protein kinase Lyn (Homo sapiens) (P07948 2-512 limits assumed): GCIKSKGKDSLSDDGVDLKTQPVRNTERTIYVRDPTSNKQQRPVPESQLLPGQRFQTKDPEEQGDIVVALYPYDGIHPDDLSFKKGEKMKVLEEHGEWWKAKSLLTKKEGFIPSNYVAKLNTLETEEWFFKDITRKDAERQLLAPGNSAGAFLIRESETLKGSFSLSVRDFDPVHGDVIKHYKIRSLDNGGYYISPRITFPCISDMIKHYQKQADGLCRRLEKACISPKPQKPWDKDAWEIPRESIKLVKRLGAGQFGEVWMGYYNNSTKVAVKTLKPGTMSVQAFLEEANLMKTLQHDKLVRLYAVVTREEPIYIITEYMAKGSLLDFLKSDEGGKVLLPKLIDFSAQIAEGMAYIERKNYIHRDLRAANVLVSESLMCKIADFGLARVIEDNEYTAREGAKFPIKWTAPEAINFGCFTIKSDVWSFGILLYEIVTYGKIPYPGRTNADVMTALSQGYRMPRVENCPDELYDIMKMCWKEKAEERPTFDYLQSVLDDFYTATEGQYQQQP
Sequence of Phosphatidylinositol 4,5-bisphosphate 3-kinase catalytic subunit delta isoform (Homo sapiens) (O00329 whole entry, canonical isoform): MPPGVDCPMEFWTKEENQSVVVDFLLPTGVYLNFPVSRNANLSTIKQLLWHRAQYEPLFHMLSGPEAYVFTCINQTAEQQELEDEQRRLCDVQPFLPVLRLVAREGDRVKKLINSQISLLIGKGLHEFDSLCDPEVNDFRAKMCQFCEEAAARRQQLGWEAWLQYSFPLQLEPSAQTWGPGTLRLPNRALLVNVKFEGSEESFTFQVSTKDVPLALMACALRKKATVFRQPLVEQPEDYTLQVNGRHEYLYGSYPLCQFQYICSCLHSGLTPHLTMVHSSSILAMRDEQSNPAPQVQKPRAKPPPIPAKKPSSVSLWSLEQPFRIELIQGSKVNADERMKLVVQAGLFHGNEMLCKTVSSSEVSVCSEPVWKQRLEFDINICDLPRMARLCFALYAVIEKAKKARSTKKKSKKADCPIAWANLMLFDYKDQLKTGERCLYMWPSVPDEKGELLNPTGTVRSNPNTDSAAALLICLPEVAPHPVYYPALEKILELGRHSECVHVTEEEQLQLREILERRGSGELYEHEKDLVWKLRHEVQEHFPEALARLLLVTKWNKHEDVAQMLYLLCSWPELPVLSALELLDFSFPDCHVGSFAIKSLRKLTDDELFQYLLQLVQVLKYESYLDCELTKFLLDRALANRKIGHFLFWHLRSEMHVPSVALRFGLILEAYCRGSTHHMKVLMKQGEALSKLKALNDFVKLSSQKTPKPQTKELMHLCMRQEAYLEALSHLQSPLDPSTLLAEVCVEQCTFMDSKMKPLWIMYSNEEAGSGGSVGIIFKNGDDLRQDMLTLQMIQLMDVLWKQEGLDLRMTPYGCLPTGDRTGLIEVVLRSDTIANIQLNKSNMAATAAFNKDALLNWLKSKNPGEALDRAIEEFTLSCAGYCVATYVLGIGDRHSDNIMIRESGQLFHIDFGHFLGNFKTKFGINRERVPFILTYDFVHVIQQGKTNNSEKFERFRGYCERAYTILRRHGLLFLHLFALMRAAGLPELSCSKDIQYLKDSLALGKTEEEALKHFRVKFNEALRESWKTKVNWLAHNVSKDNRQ
Sequence of Calcium/calmodulin-dependent protein kinase type 1G (Homo sapiens) (Q96NX5 whole entry): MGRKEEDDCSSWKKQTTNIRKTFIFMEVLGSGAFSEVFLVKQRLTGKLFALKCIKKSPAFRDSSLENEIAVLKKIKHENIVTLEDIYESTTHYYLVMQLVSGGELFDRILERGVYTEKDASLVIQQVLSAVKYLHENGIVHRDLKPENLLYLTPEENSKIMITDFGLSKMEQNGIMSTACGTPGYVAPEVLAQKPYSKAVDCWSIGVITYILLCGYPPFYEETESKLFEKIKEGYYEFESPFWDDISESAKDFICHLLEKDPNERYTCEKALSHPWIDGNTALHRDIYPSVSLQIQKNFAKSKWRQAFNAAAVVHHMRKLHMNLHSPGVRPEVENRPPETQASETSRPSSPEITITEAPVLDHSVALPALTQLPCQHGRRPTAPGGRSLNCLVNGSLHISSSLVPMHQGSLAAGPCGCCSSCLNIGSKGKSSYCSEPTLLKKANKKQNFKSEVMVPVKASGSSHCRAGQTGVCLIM
Sequence of Serine/threonine-protein kinase PLK3 (Homo sapiens) (Q9H4B4 whole entry, looked up, the tested form may be a part, canonical isoform): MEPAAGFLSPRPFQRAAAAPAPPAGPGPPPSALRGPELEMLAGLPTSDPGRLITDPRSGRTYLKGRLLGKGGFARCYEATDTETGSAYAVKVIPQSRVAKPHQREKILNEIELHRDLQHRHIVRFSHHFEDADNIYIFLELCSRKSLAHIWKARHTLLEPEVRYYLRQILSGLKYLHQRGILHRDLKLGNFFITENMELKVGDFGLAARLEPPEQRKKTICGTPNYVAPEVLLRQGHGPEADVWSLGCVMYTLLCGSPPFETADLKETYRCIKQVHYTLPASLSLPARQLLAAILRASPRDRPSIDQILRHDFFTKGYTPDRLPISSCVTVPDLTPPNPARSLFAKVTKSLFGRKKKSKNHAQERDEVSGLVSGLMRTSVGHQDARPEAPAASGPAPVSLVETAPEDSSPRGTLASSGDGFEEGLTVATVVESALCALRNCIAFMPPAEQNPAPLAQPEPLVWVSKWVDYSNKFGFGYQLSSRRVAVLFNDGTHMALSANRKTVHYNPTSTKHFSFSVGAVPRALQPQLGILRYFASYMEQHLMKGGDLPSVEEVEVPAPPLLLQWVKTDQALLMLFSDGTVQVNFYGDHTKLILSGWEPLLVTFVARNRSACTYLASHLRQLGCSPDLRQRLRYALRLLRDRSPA
Sequence of Interleukin-1 receptor-associated kinase 4 (Homo sapiens) (Q9NWZ3 whole entry): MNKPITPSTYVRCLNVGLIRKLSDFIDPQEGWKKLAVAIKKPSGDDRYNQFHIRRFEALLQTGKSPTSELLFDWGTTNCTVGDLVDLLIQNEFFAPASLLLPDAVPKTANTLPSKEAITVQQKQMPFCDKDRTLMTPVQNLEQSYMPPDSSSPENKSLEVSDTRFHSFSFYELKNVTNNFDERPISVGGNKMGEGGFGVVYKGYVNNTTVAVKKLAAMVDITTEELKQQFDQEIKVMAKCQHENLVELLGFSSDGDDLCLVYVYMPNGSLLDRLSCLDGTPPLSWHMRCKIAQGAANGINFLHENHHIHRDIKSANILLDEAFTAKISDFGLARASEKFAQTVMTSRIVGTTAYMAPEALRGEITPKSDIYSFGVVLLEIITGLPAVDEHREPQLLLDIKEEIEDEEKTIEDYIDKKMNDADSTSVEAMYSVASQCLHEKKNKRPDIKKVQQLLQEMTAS

## O=S(=O)(N[C@@H](CO)Cc1c[nH]c2ccccc12)c1ccc(-c2ccnc3[nH]ccc23)cc1
[1]
  Activity: > 75%
[2]
  Activity: > 75%
[3]
  Activity: Toxic
[4]
  Activity: Non-Toxic
[5]
  Activity: > 75%
[6]
  Activity: Toxic
[7]
  Activity: Toxic
Homo sapiens
  Activity: > 75%
[8]
  Activity: > 75%
[9]
  Activity: > 75%
[10]
  Activity: > 75%
[11]
  Activity: > 75%
[12]
  Activity: > 75%
[13]
  Activity: > 75%
[14]
  Activity: > 75%
[15]
  Activity: > 75%
[16]
  Activity: > 75%
[17]
  Activity: > 75%
[18]
  Activity: Non-Toxic
[19]
  Activity: > 75%
